The results in this text go back to ChEMBL document CHEMBL1156084, “Synthesis and structure-activity relationships of pyrazolodiazepine derivatives as human P2X7 receptor antagonists” (Bioorg Med Chem Lett, 2009).

Assay type in all cases: functional, cell-based
Test [1] has as its target T1, P2X purinoceptor 7 (Homo sapiens) (UniProt Q99572).
T1 sequence (whole entry): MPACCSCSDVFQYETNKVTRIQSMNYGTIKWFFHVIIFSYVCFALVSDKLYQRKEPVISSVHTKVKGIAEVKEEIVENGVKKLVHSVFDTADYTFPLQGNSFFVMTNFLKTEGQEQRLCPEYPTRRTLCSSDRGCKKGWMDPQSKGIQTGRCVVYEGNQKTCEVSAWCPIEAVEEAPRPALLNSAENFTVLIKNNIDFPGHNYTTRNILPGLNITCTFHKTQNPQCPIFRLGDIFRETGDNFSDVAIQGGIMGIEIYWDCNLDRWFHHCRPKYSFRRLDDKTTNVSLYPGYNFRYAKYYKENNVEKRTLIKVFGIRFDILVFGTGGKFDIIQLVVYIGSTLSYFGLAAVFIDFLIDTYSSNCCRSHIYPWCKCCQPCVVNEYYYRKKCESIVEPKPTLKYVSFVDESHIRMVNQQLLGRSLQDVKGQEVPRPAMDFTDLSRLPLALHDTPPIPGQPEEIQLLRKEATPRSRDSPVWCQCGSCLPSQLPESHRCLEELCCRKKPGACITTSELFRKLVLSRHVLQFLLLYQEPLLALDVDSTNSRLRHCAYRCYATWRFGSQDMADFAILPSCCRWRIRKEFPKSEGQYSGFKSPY
In words: Antagonist activity at human P2X7 receptor expressed in HEK293 cells assessed as inhibition of BzATP-induced fluorescent ethidium accumulation. The conditions noted are these: concentration not given here. The procedure, abridged: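 Adherent HEK293 cells stably transfected with human P2X7 cDNA, resuspended at 2.5×10^6 cells/mL in HEPES buffer (mM: ethidium bromide 0.1, EDTA 1, glucose 5, HEPES 20, KCl 140; pH 7.4). Cells added to compound wells, then BzATP, and incubated 120 min at 37 °C. Ethidium uptake read by fluorescence (ex 530/20, em 590/20). IC50 is the mean from dose–response curves of at least three experiments.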

The target in test [2] is T2, P2X purinoceptor 7 (Homo sapiens, UniProt Q99572).
T2 sequence (Q99572 whole entry): T1 sequence (whole entry)
In words: Antagonist activity at human P2X7 receptor expressed in HEK293 cells assessed as inhibition of BzATP-induced fluorescent ethidium accumulation […]. The procedure, abridged: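 Human P2X7-expressing HEK293 cells at 2.5×10^6 cells/mL in pH 7.4 HEPES/KCl/EDTA/glucose buffer containing 0.1 mM ethidium bromide. Compound tested at 10 μM, then BzATP added, and cells held 120 min at 37 °C. Ethidium accumulation measured by fluorescence (ex 530/20, em 590/20) and expressed as % inhibition, mean ± SD of three repeats.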

Test [3] concerns the target T1, P2X purinoceptor 7 (Homo sapiens). Nature of the test: Antagonist activity at P2X7 receptor in IFN-gamma/LPS-differentiated human THP1 cells assessed as inhibition of BzATP-induced IL1-beta release at 10 uM treated 30 mins prior to BzATP addition by ELISA. The conditions noted are these: THP-1. The procedure, abridged: (§1)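 THP-1 cells differentiated and primed 3 h with 25 ng/mL LPS plus 10 ng/ml IFNγ. Compound added 30 min before stimulation with 1 mM BzATP for 30 min. Supernatants cleared by centrifugation (1000 rpm, 5 min), and mature human IL-1β quantified by ELISA.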
(In general: ELISA stands for enzyme-linked immunosorbent assay.)

The target is the same in test [4]. Nature of the test: Antagonist activity at P2X7 receptor in IFN-gamma/LPS-differentiated human THP1 cells assessed as inhibition of BzATP-induced IL1-beta release treated 30 mins prior to BzATP addition by ELISA. The conditions noted are these: THP-1. In short, it runs like this:
as §1

Take `Cc1ccc(CN2C[C@H](COC(=O)c3cn(C)c4ccccc34)NC(=O)c3nn(CCc4ccccc4)cc32)cc1`: the inhibition (in general, the relative decrease from the control value, in per cent) is 87% in test [1] and 38% in test [3]. Moreover, the IC50 (as a rule, the concentration at which inhibition is half-maximal) in test [2] stood at 520 nM.
`CC(C)(C)OC(=O)N1CCC(CCn2cc3c(n2)C(=O)N[C@H](Cc2ccccc2)CN3C(=O)C2CC2)CC1`: the inhibition in test [1] came out at 70%. In addition, the IC50 in test [2] amounted to 4310 nM.
Take `Cn1cc(C(=O)OC[C@H]2CN(Cc3ccc(F)cc3)c3cn(CCc4ccccc4)nc3C(=O)N2)c2ccccc21`: the inhibition in test [1] is 39%.
With `O=C1N[C@@H](COC(=O)c2cccc3ccccc23)CN(Cc2ccccc2)c2cn(CCc3ccccc3)nc21`, the inhibition in test [1] came out at 44%.
Regarding `Cn1cc(CN2C[C@H](COC(=O)c3cccc4cnccc34)NC(=O)c3nn(CCc4ccccc4)cc32)c2ccccc21`, the inhibition in test [1] was determined as 33%.
Same read-out and setting: the value for `O=C1N[C@@H](Cc2ccccc2)CN(C(=O)C2CC2)c2cn(CCC3CCNCC3)nc21` was 13%.
As for `O=C1N[C@@H](Cc2ccccc2)CN(C(=O)C2CC2)c2cn(CCC3CCN(Cc4cccc5ncccc45)CC3)nc21`, in test [1], the inhibition came out at 24%.
In the case of `Cn1cc(C(=O)OCC2CN(Cc3cccc4ccccc34)c3cn(CCc4ccccc4)nc3C(=O)N2)c2ccccc21` (single isomer, unassigned), the inhibition in test [1] was determined as 48%.
For the molecule `Cn1cc(CN2CCC(CCn3cc4c(n3)C(=O)N[C@@H](Cc3ccccc3)CN4C(=O)C3CC3)CC2)c2ccccc21`, the inhibition in test [1] is 39%.
Turning to `CN([C@@H](Cc1ccc(OS(=O)(=O)c2cccc3cnccc23)cc1)C(=O)N1CCN(c2ccccc2)CC1)S(=O)(=O)c1cccc2cnccc12`, in test [2], the IC50 is 110 nM. Besides, the inhibition in test [3] is 103%.
As to `Cc1cc(O)ccc1CN1C[C@H](COC(=O)c2cn(C)c3ccccc23)NC(=O)c2nn(CCc3ccccc3)cc21`, the inhibition is 88% in test [1] and 37% in test [3]. In test [2], the IC50 was 180 nM.
Consider `O=C1N[C@@H](COC(=O)c2cccc3cnccc23)CN(Cc2ccc(Br)cc2)c2cn(CCc3ccccc3)nc21`, for which, in test [1], the inhibition is 38%.
With `COc1ccc(CN2C[C@H](COC(=O)c3cn(C)c4ccccc34)NC(=O)c3nn(CCc4ccccc4)cc32)cc1`, the inhibition in test [1] worked out at 29%.
Regarding `Cc1cccc(CN2C[C@H](COC(=O)c3cn(C)c4ccccc34)NC(=O)c3nn(CCc4ccccc4)cc32)c1`, in test [1], the inhibition is 46%.
Take `O=C1N[C@@H](COC(=O)c2cccc3ccccc23)CNc2cn(CCc3ccccc3)nc21`: the inhibition in test [1] amounted to 46%.
As to `Cc1cccc(CN2C[C@H](COC(=O)c3cccc4cnccc34)NC(=O)c3nn(CCc4ccccc4)cc32)c1`, the inhibition in test [1] is 42%.
In the case of `O=C1N[C@@H](Cc2ccccc2)CN(C(=O)C2CC2)c2cn(CCC3CCN(Cc4cccc5cnccc45)CC3)nc21`, the inhibition in test [1] turned out to be 27%.
As for `O=C1N[C@@H](COC(=O)c2cccc3cnccc23)CN(Cc2ccc(F)cc2)c2cn(CCc3ccccc3)nc21`, the figures for the inhibition in test [1] and in test [3] were 75% and 65%, respectively. The IC50 in test [2] stood at 1280 nM.
Consider `Cc1cc(O)ccc1CN1C[C@@H](COC(=O)c2cn(C)c3ccccc23)NC(=O)c2nn(CCc3ccccc3)cc21`, for which the inhibition in test [1] came out at 30%.
With `CC(C)(C)OC(=O)N1CCC(CCn2cc3c(n2)C(=O)N[C@@H](Cc2ccccc2)CN3C(=O)C2CC2)CC1`, the inhibition in test [1] turned out to be 61%. Also, the IC50 in test [2] is 13000 nM.
In the case of `Cn1cc(C(=O)OC[C@H]2CNc3cn(CCc4ccccc4)nc3C(=O)N2)c2ccccc21`, the inhibition in test [1] stood at 43%.
As to `Cn1cc(C(=O)OC[C@H]2CN(Cc3ccc(Br)cc3)c3cn(CCc4ccccc4)nc3C(=O)N2)c2ccccc21`, the inhibition in test [1] turned out to be 88%; in test [3], 50%. In addition, the IC50 in test [2] was 850 nM.
For `Cc1cc(CN2C[C@H](COC(=O)c3cccc4cnccc34)NC(=O)c3nn(CCc4ccccc4)cc32)ccc1O`, the inhibition in test [1] was 84%; in test [3] it was 51%. Further, in test [2], the IC50 was 740 nM.
As for `Cn1cc(C(=O)OC[C@H]2CN(Cc3ccc(Cl)cc3)c3cn(CCc4ccccc4)nc3C(=O)N2)c2ccccc21`, the inhibition in test [1] worked out at 94%; in test [3], 55%. The IC50 in test [2] worked out at 250 nM.
Consider `Cn1cc(C(=O)OC[C@H]2CN(Cc3cccc(F)c3)c3cn(CCc4ccccc4)nc3C(=O)N2)c2ccccc21`, for which the inhibition in test [1] was found to be 45%.
Regarding `Cn1cc(C(=O)OC[C@H]2CN(Cc3ccc([N+](=O)[O-])cc3)c3cn(CCc4ccccc4)nc3C(=O)N2)c2ccccc21`, the inhibition was found to be 65% in test [1] and 41% in test [3]. The IC50 in test [2] came to 1420 nM.
In the case of `O=C(OC[C@H]1CNc2cn(CCc3ccccc3)nc2C(=O)N1)c1ccccc1`, the inhibition in test [1] amounted to 33%.
`O=C1N[C@@H](COC(=O)c2cccc3cnccc23)CNc2cn(CCc3ccccc3)nc21`: the inhibition in test [1] turned out to be 71%; in test [3] it was 44%. The IC50 in test [2] is 790 nM.
Consider `Cn1cc(CN2C[C@H](COC(=O)c3cn(C)c4ccccc34)NC(=O)c3nn(CCc4ccccc4)cc32)c2ccccc21`, for which the inhibition was determined as 68% in test [1] and 65% in test [3]. Moreover, the IC50 in test [2] was 1070 nM.
As to `Cc1ccc(CN2C[C@H](COC(=O)c3cccc4cnccc34)NC(=O)c3nn(CCc4ccccc4)cc32)cc1`, the inhibition in test [1] is 69%; in test [3] it was 48%. The IC50 in test [2] was determined as 1180 nM.
`O=C1N[C@@H](COC(=O)c2cccc3cnccc23)CN(Cc2ccccc2)c2cn(CCc3ccccc3)nc21`: the values for the inhibition in test [1] and in test [3] were 68% and 42%, respectively. Further, the IC50 in test [2] came to 1450 nM.
With `Cn1cc(C(=O)OC[C@H]2CN(Cc3ccccc3)c3cn(CCc4ccccc4)nc3C(=O)N2)c2ccccc21`, the inhibition was 94% in test [1] and 105% in test [3]. Besides, the IC50 in test [2] was determined as 310 nM. Further, in test [4], the Activity entry is “Dose-dependent effect”.
